Active and inactive are the calls of the source. The calls are words filed in the database; no cut-off is given here.
What was measured:
[1] = target: Tubulin alpha-1C chain (Homo sapiens) (UniProt Q9BQE3); experiment: Binding affinity to tubulin alpha-1C in human A549 cells at 0.15 mM after 4 hrs by HPLC-MS based pull down assay relative to control; assay type: cell-based
Procedure, shortened: (§1)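 A549 lysate in NETN buffer (pH 8.0, 0.5% NP-40) incubated with biotinylated probe (0.15 mM final) 4 h at 4 °C, with biotin or control probe as comparators. Streptavidin Dynabeads 1 h at 4 °C, six NETN washes, proteins eluted by boiling in SDS buffer. After trypsin digestion, identification by LC-MS/MS on Q Exactive HF.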

A549 [2] = experiment: Binding affinity to tubulin beta in human A549 cells at 0.15 mM after 4 hrs by HPLC-MS based pull down assay relative to control; assay type: cell-based; procedure, shortened: as §1
[3] = target: T1, ATP-dependent RNA helicase DDX1 (Homo sapiens) (UniProt Q92499); experiment: Binding affinity to DDX1 in human A549 cells at 0.15 mM after 4 hrs by HPLC-MS based pull down assay relative to control; assay type: cell-based; procedure, shortened: as §1
T1 sequence (whole entry): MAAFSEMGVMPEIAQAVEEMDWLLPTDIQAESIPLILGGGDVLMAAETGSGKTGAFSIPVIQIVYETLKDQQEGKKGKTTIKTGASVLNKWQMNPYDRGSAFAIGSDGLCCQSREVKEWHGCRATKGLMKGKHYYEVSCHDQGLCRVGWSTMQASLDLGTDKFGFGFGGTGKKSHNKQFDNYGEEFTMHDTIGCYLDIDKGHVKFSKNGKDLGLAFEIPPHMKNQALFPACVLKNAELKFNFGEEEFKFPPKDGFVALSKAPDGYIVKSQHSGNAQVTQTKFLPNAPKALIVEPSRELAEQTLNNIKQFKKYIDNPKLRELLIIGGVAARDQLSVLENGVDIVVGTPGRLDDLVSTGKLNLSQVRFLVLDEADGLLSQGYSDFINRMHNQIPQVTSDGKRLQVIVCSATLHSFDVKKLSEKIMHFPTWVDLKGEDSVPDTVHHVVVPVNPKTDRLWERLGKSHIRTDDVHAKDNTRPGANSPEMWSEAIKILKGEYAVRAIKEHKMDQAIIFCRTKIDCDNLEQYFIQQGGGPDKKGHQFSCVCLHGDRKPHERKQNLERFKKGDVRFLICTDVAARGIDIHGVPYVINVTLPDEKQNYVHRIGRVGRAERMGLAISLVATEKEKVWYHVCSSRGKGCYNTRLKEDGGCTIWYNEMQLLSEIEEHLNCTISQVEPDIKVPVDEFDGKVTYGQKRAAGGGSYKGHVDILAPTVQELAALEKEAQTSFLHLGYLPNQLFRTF

[4] = target: Probable ATP-dependent RNA helicase DDX17 (Homo sapiens) (UniProt Q92841); experiment: Binding affinity to DDX17 in human A549 cells at 0.15 mM after 4 hrs by HPLC-MS based pull down assay relative to control; assay type: cell-based; procedure, shortened: as §1
[5] = target: T2, Nucleolar RNA helicase 2 (Homo sapiens) (UniProt Q9NR30); experiment: Binding affinity to nucleolar RNA helicase 2 in human A549 cells at 0.15 mM after 4 hrs by HPLC-MS based pull down assay relative to control; assay type: cell-based; procedure, shortened: as §1
T2 sequence (whole entry): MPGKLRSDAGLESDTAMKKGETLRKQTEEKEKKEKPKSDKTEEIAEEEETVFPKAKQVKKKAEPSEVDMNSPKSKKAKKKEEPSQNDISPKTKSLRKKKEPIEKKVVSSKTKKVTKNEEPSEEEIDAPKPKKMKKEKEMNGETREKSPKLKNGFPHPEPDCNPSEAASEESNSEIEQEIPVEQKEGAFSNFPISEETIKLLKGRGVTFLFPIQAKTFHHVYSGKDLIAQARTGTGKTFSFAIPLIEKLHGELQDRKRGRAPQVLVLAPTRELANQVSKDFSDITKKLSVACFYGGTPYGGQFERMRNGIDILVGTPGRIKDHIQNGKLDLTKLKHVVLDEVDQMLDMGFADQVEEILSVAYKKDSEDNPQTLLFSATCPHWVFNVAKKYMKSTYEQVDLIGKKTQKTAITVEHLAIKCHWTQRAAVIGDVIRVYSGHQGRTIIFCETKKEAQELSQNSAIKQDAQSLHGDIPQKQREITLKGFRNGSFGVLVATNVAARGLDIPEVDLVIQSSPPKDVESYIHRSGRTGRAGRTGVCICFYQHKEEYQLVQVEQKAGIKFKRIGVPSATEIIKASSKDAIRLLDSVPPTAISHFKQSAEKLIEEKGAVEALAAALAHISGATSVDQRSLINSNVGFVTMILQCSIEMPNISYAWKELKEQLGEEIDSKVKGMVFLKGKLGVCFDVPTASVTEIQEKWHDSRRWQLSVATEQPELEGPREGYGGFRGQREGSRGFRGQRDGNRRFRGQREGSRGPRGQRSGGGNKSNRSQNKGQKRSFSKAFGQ

[6] = target: Ubiquitin carboxyl-terminal hydrolase 10 (Homo sapiens) (UniProt Q14694); experiment: Binding affinity to ubiquitin carboxyl-terminal hydrolase 10 isoform-2 in human A549 cells at 0.15 mM after 4 hrs by HPLC-MS based pull down assay relative to control; assay type: cell-based; procedure, shortened: as §1
[7] = target: Serine/arginine-rich splicing factor 9 (Homo sapiens) (UniProt Q13242); experiment: Binding affinity to serine/arginine-rich-splicing factor 9 in human A549 cells at 0.15 mM after 4 hrs by HPLC-MS based pull down assay relative to control; assay type: cell-based; procedure, shortened: as §1
A549 [8] = experiment: Binding affinity to tubulin alpha in human A549 cells immunoblot based based pull down assay; assay type: cell-based
Procedure, shortened: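 A549 lysate in NETN buffer incubated with biotin, biotinylated probe or control probe at 4 °C, then streptavidin Dynabeads 1 h at 4 °C. Beads washed six times, bound proteins run on SDS-PAGE and immunoblotted for α-tubulin.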

Sus scrofa [9] = species: Sus scrofa; experiment: Binding affinity to porcine tubulin after overnight incubation by streptavidin pull down assay
Procedure, shortened: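 Purified porcine neuronal tubulin incubated with biotin, biotinylated probe or control probe in NETN buffer at 4 °C. Streptavidin Dynabeads 1 h at 4 °C, six washes, then SDS-PAGE and α-tubulin immunoblot.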

Sus scrofa [10] = species: Sus scrofa; experiment: Inhibition of vinblastine binding to porcine tubulin treated 2 hrs post colchicine treatment by pull down assay
Procedure, shortened: (§2)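 Porcine neuronal tubulin was preincubated with excess taxol, colchicine, vinblastine or nocodazole for 2 h at 4 °C. Biotinylated probe was then added in NETN buffer, followed by streptavidin Dynabead pull-down for 1 h at 4 °C and six washes. Bound α-tubulin was detected by SDS–PAGE and immunoblot. Three independent experiments.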

Sus scrofa [11] = species: Sus scrofa; experiment: Inhibition of nocodazole binding to porcine tubulin treated 2 hrs post colchicine treatment by pull down assay; procedure, shortened: as §2
Sus scrofa [12] = species: Sus scrofa; experiment: Inhibition of taxol binding to porcine tubulin treated 2 hrs post colchicine treatment by pull down assay; procedure, shortened: as §2
Sus scrofa [13] = species: Sus scrofa; experiment: Inhibition of colchicine binding to porcine tubulin preincubated with tubulin followed by colchicine treatment measured after 2 hrs by immunoblot analysis
Sus scrofa [14] = species: Sus scrofa; experiment: Inhibition of vinblastine binding to porcine tubulin preincubated with tubulin followed by vinblastine treatment measured after 2 hrs by immunoblot analysis
Sus scrofa [15] = species: Sus scrofa; experiment: Inhibition of nocodazole binding to porcine tubulin preincubated with tubulin followed by nocodazole treatment measured after 2 hrs by immunoblot analysis
Sus scrofa [16] = species: Sus scrofa; experiment: Inhibition of taxol binding to porcine tubulin preincubated with tubulin followed by taxol treatment measured after 2 hrs by immunoblot analysis

Chain of Ubiquitin carboxyl-terminal hydrolase 10 (Homo sapiens) (Q14694 whole entry, canonical isoform): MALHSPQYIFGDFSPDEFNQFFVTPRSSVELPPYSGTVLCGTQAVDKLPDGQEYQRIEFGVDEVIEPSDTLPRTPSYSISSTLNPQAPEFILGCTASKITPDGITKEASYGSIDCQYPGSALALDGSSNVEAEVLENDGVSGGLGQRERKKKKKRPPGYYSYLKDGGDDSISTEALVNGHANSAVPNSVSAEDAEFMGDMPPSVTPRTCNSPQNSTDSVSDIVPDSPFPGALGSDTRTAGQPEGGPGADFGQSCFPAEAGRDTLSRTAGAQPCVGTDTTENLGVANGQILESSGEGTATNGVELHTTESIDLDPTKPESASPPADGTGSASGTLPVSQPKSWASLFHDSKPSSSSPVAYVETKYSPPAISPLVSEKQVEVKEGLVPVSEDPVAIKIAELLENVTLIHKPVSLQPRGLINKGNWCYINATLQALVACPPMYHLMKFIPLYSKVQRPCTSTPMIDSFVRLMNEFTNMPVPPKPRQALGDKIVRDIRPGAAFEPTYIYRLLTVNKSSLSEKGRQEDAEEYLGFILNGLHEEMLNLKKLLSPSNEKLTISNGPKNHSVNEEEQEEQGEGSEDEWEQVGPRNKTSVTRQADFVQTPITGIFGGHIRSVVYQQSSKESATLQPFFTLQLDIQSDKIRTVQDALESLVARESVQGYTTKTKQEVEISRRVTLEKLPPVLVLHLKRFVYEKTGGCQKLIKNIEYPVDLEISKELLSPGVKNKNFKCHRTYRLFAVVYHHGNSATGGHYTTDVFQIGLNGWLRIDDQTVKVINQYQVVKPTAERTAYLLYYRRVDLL
Chain of Probable ATP-dependent RNA helicase DDX17 (Homo sapiens) (Q92841 whole entry): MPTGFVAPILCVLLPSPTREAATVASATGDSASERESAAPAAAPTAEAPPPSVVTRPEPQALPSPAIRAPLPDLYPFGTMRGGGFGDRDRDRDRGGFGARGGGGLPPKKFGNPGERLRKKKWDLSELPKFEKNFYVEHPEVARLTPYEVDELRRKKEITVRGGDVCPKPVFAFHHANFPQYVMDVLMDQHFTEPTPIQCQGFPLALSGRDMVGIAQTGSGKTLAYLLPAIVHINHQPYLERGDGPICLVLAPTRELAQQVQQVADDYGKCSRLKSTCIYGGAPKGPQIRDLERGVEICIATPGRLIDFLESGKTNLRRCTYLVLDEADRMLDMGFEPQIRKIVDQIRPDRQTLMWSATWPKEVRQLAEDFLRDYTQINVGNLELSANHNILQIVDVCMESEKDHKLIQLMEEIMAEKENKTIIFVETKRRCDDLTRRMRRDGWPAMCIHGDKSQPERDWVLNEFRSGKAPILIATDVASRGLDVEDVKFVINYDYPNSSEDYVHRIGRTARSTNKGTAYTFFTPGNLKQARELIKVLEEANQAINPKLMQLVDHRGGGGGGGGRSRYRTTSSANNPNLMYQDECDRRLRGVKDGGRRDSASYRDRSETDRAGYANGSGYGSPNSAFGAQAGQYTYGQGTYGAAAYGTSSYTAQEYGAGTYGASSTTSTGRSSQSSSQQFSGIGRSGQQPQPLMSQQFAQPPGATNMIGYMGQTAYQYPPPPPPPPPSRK
Chain of Serine/arginine-rich splicing factor 9 (Homo sapiens) (Q13242 whole entry): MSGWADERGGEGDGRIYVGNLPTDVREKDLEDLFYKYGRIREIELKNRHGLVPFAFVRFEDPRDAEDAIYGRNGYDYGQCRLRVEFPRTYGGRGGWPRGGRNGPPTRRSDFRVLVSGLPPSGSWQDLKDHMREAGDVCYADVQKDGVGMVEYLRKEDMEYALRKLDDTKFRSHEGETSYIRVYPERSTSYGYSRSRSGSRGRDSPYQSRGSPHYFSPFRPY
Chain of Tubulin alpha-1C chain (Homo sapiens) (Q9BQE3 whole entry, looked up): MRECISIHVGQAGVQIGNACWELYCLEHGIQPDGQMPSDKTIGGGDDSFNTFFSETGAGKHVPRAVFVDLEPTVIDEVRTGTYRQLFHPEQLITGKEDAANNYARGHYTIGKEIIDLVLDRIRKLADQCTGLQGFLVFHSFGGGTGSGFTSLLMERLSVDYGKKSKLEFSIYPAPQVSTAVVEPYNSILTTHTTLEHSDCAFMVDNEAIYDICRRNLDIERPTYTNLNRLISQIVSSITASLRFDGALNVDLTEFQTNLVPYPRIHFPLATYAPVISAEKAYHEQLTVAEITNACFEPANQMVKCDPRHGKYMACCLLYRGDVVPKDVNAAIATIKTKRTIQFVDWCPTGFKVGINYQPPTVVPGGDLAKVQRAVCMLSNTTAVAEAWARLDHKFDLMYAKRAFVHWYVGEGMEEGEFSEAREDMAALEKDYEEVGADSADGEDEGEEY

Cc1cc2c(=O)[nH]c(CSC(=S)N(CCCNC(=O)CCCC[C@@H]3SC[C@@H]4NC(=O)N[C@@H]43)Cc3ccc(C#N)cc3)nc2s1
Activity [1]: 16.6%
Activity (A549 [2]): 35.7%
Activity [3]: 38.8%
Activity [4]: 52.8%
Activity [5]: 35.1%
Activity [6]: 42.8%
Activity [7]: 63.8%
Activity (A549 [8]): Active
Activity (Sus scrofa [9]): Active
inhibition (Sus scrofa [10]): Active
inhibition (Sus scrofa [11]): Active
inhibition (Sus scrofa [12]): inactive
inhibition (Sus scrofa [13]): Active
inhibition (Sus scrofa [14]): Active
inhibition (Sus scrofa [15]): Active
inhibition (Sus scrofa [16]): inactive
